pIC50: −log10 of the molar value.

For one test, the target named is Prothrombin (Bos taurus, UniProt P00735). Kind of test: Bovine thrombin concentration at which clotting time was prolonged 2x over the control. It is filed as functional. The note with it: read-out: I50. In outline:
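Clotting assay at 25 °C. The read-out was the time from thrombin addition to clot formation.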
In the case of `CCCCNC(=O)C(CCCN=C(N)N)NS(=O)(=O)c1cccc2c(N(C)C)cccc12` (stereo not given), the pIC50 is 5.68.

Take `CN(C)c1cccc2c(S(=O)(=O)NC(CCCNC(=N)N)C(=O)N3CCC(C(C)(C)C)CC3)cccc12` (stereo not given): the pIC50 is 5.70. The same measure, in the same setting: in the case of `COc1cccc2cccc(S(=O)(=O)NC(CCCN=C(N)N)C(=O)N3CCC(C)CC3)c12` (stereo not given) it was 5.40; in that of `COC1CCN(C(=O)C(CCCN=C(N)N)NS(=O)(=O)c2cccc3c(N(C)C)cccc23)CC1` (stereo not given), 5.40. As to `CCCNC(=O)C(CCCN=C(N)N)NS(=O)(=O)c1cccc2c(N(C)C)cccc12` (stereo not given), the pIC50 was 4.82. Turning to `CCC1CCN(C(=O)C(CCCNC(=N)N)NS(=O)(=O)c2cccc3ccccc23)CC1` (stereo not given), the pIC50 is 6.00. In the case of `CC(C)NC(=O)C(CCCN=C(N)N)NS(=O)(=O)c1cccc2c(N(C)C)cccc12` (stereo not given), the pIC50 was 2.96. For `CCCCN(CCCC)C(=O)C(CCCNC(=N)N)NS(=O)(=O)c1cccc2c(N(C)C)cccc12` (stereo not given), the pIC50 was 4.40.

With `CN(C)c1cccc2c(S(=O)(=O)NC(CCCNC(=N)N)C(=O)N3CCOCC3)cccc12` (stereo not given), the pIC50 is 6.22.

`COc1ccc(CNC(=O)C(CCCN=C(N)N)NS(=O)(=O)c2cccc3c(N(C)C)cccc23)cc1` (stereo not given): the pIC50 is 3.30. For `CN(C)c1cccc2c(S(=O)(=O)NC(CCCN=C(N)N)C(=O)N3CC4CCCC(C4)C3)cccc12` (stereo not given), the pIC50 is 5.00.

For the molecule `CCCCN(C)C(=O)C(CCCNC(=N)N)NS(=O)(=O)c1ccc2ccccc2c1` (stereo not given), the pIC50 is 4.30. Take `CC1CCCCN1C(=O)C(CCCN=C(N)N)NS(=O)(=O)c1cccc2c(N(C)C)cccc12` (stereo not given): the pIC50 was 5.89. On the same count and under the same terms, in the case of `N=C(N)NCCCC(NS(=O)(=O)c1cccc2ccccc12)C(=O)N1CCCCCC1` (stereo not given) it was 5.00. Take `CN(C)c1cccc2c(S(=O)(=O)NC(CCCNC(=N)N)C(=O)N3CCc4ccccc43)cccc12` (stereo not given): the pIC50 is 6.00. For the molecule `N=C(N)NCCCC(NS(=O)(=O)c1cccc2c1CCCC2)C(=O)N1CCOCC1` (stereo not given), the pIC50 is 5.19.

As to `CN(C)c1cccc2c(S(=O)(=O)NC(CCCNC(=N)N)C(=O)NC3CCCCC3)cccc12` (stereo not given), the pIC50 is 3.30. On to `CCCCNC(=O)C(CCCNC(=N)N)NS(=O)(=O)c1cccc2ccccc12` (stereo not given), for which the pIC50 is 4.30. As for `CCC1CCN(C(=O)C(CCCN=C(N)N)NS(=O)(=O)c2cccc3c(Cl)cccc23)CC1` (stereo not given), the pIC50 is 5.70. For `CN(C)c1cccc2c(S(=O)(=O)NC(CCCNC(=N)N)C(=O)N3CCSCC3)cccc12` (stereo not given), the pIC50 is 5.70. For `CCOc1cc2ccc(S(=O)(=O)NC(CCCN=C(N)N)C(=O)N3CCC(CC)CC3)cc2cc1OCC` (stereo not given), the pIC50 is 5.26. On to `N=C(N)NCCCC(NS(=O)(=O)c1ccc2c(c1)CCCC2)C(=O)N1CCCC1` (stereo not given), for which the pIC50 is 5.15. Regarding `CCC1CCN(C(=O)C(CCCN=C(N)N)NS(=O)(=O)c2cccc3c2CCCC3)CC1` (stereo not given), the pIC50 was 6.30. On the same count and under the same terms, in the case of `COc1cccc2c(S(=O)(=O)NC(CCCN=C(N)N)C(=O)N3CCC(C)CC3)cccc12` (stereo not given) it was 6.52; in that of `CCC1CCN(C(=O)C(CCCN=C(N)N)NS(=O)(=O)c2cc(OC)c3ccccc3c2)CC1` (stereo not given), 6.00; in that of `CCC1CCN(C(=O)C(CCCN=C(N)N)NS(=O)(=O)c2cccc3c(OC)cccc23)CC1` (stereo not given), 6.22. As to `CN(C)c1cccc2c(S(=O)(=O)NC(CCCN=C(N)N)C(=O)N3CCC(C)(C)CC3)cccc12` (stereo not given), the pIC50 is 5.10.

With `CC1CN(C(=O)C(CCCN=C(N)N)NS(=O)(=O)c2cccc3c(N(C)C)cccc23)CC(C)O1` (stereo not given), the pIC50 is 4.70. On the same count and under the same terms, as for `N=C(N)NCCCC(NS(=O)(=O)c1cccc2ccccc12)C(=O)N1CCC(c2ccccc2)CC1` (stereo not given), the figure is 4.00; as for `CN(C)c1cccc2c(S(=O)(=O)NC(CCCNC(=N)N)C(=O)N3CCCCCCCC3)cccc12` (stereo not given), 5.70; as for `CCN(CC)C(=O)C(CCCN=C(N)N)NS(=O)(=O)c1cccc2c(N(C)C)cccc12` (stereo not given), 4.26. Regarding `CCOCCNC(=O)C(CCCN=C(N)N)NS(=O)(=O)c1cccc2c(N(C)C)cccc12` (stereo not given), the pIC50 is 5.30. For the molecule `N=C(N)NCCCC(NS(=O)(=O)c1cccc2ccccc12)C(=O)N1CCOCC1` (stereo not given), the pIC50 was 4.70.

For `CCC1CCN(C(=O)C(CCCN=C(N)N)NS(=O)(=O)c2ccc3cc(C)ccc3c2)CC1` (stereo not given), the pIC50 was 6.30.

Turning to `CC1CCN(C(=O)C(CCCN=C(N)N)NS(=O)(=O)c2cccc3ccccc23)CC1` (stereo not given), the pIC50 was 5.40. `CCCCN(CC)C(=O)C(CCCN=C(N)N)NS(=O)(=O)c1cccc2c(N(C)C)cccc12` (stereo not given): the pIC50 was 4.30.

For `CCCCCCNC(=O)C(CCCN=C(N)N)NS(=O)(=O)c1cccc2c(N(C)C)cccc12` (stereo not given), the pIC50 is 4.70. Consider `CC1CCN(C(=O)C(CCCN=C(N)N)NS(=O)(=O)c2cccc3c(N(C)C)cccc23)CC1` (stereo not given), for which the pIC50 was 6.52. `CC1CCN(C(=O)C(CCCNC(=N)N)NS(=O)(=O)c2cccc3c2CCCC3)CC1` (stereo not given): the pIC50 is 6.00.

Take `CCCC1CCN(C(=O)C(CCCN=C(N)N)NS(=O)(=O)c2cccc3c(N(C)C)cccc23)CC1` (stereo not given): the pIC50 was 6.00.

With `CN(C)c1cccc2c(S(=O)(=O)NC(CCCNC(=N)N)C(=O)NCC3CCCCC3)cccc12` (stereo not given), the pIC50 was 4.40. On the same count and under the same terms, as for `CCC1CCN(C(=O)C(CCCN=C(N)N)NS(=O)(=O)c2ccc3ccc(=O)oc3c2)CC1` (stereo not given), the figure is 4.70; as for `CCC1CCN(C(=O)C(CCCNC(=N)N)NS(=O)(=O)c2ccc3c(c2)Cc2ccccc2O3)CC1` (stereo not given), 6.52. Take `CCCCN(C)C(=O)C(CCCN=C(N)N)NS(=O)(=O)c1cccc2ccccc12` (stereo not given): the pIC50 was 4.30. Consider `CC(C)C1CCN(C(=O)C(CCCN=C(N)N)NS(=O)(=O)c2cccc3c(N(C)C)cccc23)CC1` (stereo not given), for which the pIC50 is 6.00. As for `CCCCNC(=O)C(CCCN=C(N)N)NS(=O)(=O)c1ccc2c(c1)CCCC2` (stereo not given), the pIC50 was 5.30.

On to `CCC1CCN(C(=O)C(CCCNC(=N)N)NS(=O)(=O)c2cc(OC)c3cc(OC)ccc3c2)CC1` (stereo not given), for which the pIC50 was 7.00. For the molecule `CN(C)c1cccc2c(S(=O)(=O)NC(CCCNC(=N)N)C(=O)N3CCCc4ccccc43)cccc12` (stereo not given), the pIC50 was 4.77. On to `CCC1CCN(C(=O)C(CCCNC(=N)N)NS(=O)(=O)c2ccc3c(c2)Oc2ccccc2O3)CC1` (stereo not given), for which the pIC50 was 6.82. In the case of `CN(C)c1cccc2c(S(=O)(=O)NC(CCCN=C(N)N)C(=O)N3CCCCC3)cccc12` (stereo not given), the pIC50 is 6.00.

In the next test the target is Prothrombin (Bos taurus) (UniProt P00735). As to the kind of experiment: Percentage of rate of hydrolysis in 4 hr incubation by thrombin.
Conditions: not given
Format: functional. A digest of the protocol:
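Test compounds at 1 mM in 0.1 M Tris-HCl, pH 8.0, were incubated with thrombin (100 units in a 1.0 mL reaction) at 37 °C for 4 h. Hydrolysis rate was followed titrimetrically with a pH-stat and automatic burette at 37 °C and pH 8.0.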
The molecule `CCCCNC(=O)C(CCCN=C(N)N)NS(=O)(=O)c1cccc2c(N(C)C)cccc12` (stereo not given) returned a Hydrolysis of 0%. Still for that read-out and setting: in the case of `CCCCN(C)C(=O)C(CCCN=C(N)N)NS(=O)(=O)c1cccc2c(N(C)C)cccc12` (stereo not given) it was 0%; in that of `CCC1CCN(C(=O)C(CCCN=C(N)N)NS(=O)(=O)c2cccc3c(N(C)C)cccc23)CC1` (stereo not given), 0%; in that of `COCCNC(=O)C(CCCN=C(N)N)NS(=O)(=O)c1cccc2c(N(C)C)cccc12` (stereo not given), 0%. `CN(C)c1cccc2c(S(=O)(=O)NC(CCCN=C(N)N)C(=O)N3CCCCC3)cccc12` (stereo not given) gave a Hydrolysis of 0%.

For the origin of these results see ChEMBL document CHEMBL1121484, “Thrombin inhibitors. 2. Amide derivatives of N alpha-substituted L-arginine” (J Med Chem, 1980).
